In publication PMC4100325 (Journal of toxicology and environmental health. Part A, 2014):

Legend:
[1] = liver/body weight ratio after subchronic gavage exposure; format: in vivo, B6C3F1 male mice; conditions: mean ± SD
Procedure, shortened: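 Male B6C3F1 mice arrived at 6 weeks (~20 g) and were given test compound or water vehicle (pH 7) by daily gavage for 13 weeks, 6/group. Body weights were taken weekly. Animals were killed 24 hr after the last dose (CO2, cervical dislocation) and livers were weighed. Data are means ± S.D.; one-way ANOVA with Tukey post-hoc test.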

[2] = tested on: superoxide anion (SA) production in the livers of mice; assay: superoxide anion; format: in vivo, B6C3F1 male mice; conditions: for slope of regression SA vs Dose: SA as nmoles cytochrome c reduced/ min/ mg protein, dose mg/kg/day; for effect on SA production in livers: gavage daily for 13 weeks
Procedure, shortened: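 After 13 weeks of daily gavage (test compound, aqueous pH 7; 6 mice/group), liver was homogenised 10% w/v in Tris-KCl, pH 7.4. Homogenate was incubated with 45 nmol cytochrome c in PBS, pH 7.2, for 15 min at 37°C. The reaction was stopped on ice and centrifuged, and the supernatant was read at 550 nm. Values were converted with ε 2.1 × 10^4 M−1 cm−1 to nmol reduced/min/mg Lowry protein; regression was against dose.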

[3] = tested on: lipid peroxidation (LP) in the livers of mice; assay: lipid peroxidation; format: in vivo, B6C3F1 male mice; conditions: for slope of regression LP vs Dose: LP as nmoles TBARS/mg protein, dose mg/kg/day; for effect on LP in livers: gavage daily for 13 weeks; for intercept of regression LP vs Dose: regression analysis
Procedure, shortened: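 Mice (6/group) received daily gavage of test compound (pH 7 aqueous) for 13 weeks and were killed 24 hr post-dose. A 10% w/v liver homogenate in Tris-KCl (pH 7.4) was mixed with 1% phosphoric acid, 0.6% thiobarbituric acid and butylated hydroxyanisole, then heated at 100°C for 45 min. TBARS were extracted into n-butanol and read at 535 nm (ε 1.556 × 10^5 M−1 cm−1), normalised to Lowry protein. Means ± S.D. are reported; regression was against dose.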

[4] = tested on: DNA single strand breaks in the livers of mice; assay: DNA single strand breaks; format: in vivo, B6C3F1 male mice; conditions: for intercept of regression DNA-SSBs vs Dose / slope of regression DNA-SSBs vs Dose: DNA-SSBs as elution rate constant k; for slope of regression DNA-SSBs vs Dose: dose mg/kg/day; for effect on DNA SSB in livers: gavage daily for 13 weeks
Procedure, shortened: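 Male B6C3F1 mice (6/group) were gavaged daily for 13 weeks with test compound in distilled water (pH 7) and killed 24 hr after the last dose. Liver was homogenised 25% w/v in KCl/NaCl/spermine/spermidine/sucrose/EDTA/EGTA/Tris/PMSF/2-mercaptoethanol buffer and spun at 3000 g to get nuclei. These were lysed on 5 µm filters (2% SDS, 25 mM EDTA, pH 10.3, 20 min), then eluted at pH 12.3 into seven 3 ml fractions. DNA was read by diaminobenzoic acid fluorescence (436/521 nm). k = −2.3 × slope of log10 %DNA retained vs eluate volume.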

[5] = 410 mg DCA/kg/day, subchronic studies; ref Hassoun et al, 2010a; cited from earlier work
[6] = tested on: liver; conditions: subchronic studies; ref Hassoun et al. 2010a; cited from earlier work
[7] = tested on: cytochrome c reduction in liver homogenates; conditions: SOD added to assay mixture of liver homogenate; ref Hassoun and Dey, 2008; cited from earlier work

Row | Molecule | Liver/body weight ratio ([1]; DCA 7.5 mg/kg/day by gavage for 13 weeks) | Liver/body weight ratio ([1]; DCA 15 mg/kg/day by gavage for 13 weeks) | Liver/body weight ratio ([1]; DCA 30 mg/kg/day by gavage for 13 weeks) | slope of regression SA vs Dose [2] | effect on SA production in livers [2] | slope of regression LP vs Dose [3] | effect on LP in livers [3] | intercept of regression LP vs Dose [3] | intercept of regression DNA-SSBs vs Dose [4] | slope of regression DNA-SSBs vs Dose [4] | effect on DNA SSB in livers [4] | increase in liver/body weight ratio associated with hepatomegaly [5] | threshold dose for hepatotoxicity [6] | Liver/body weight ratio ([1]; TCA 12.5 mg/kg/day by gavage for 13 weeks) | Liver/body weight ratio ([1]; TCA 25 mg/kg/day by gavage for 13 weeks) | Liver/body weight ratio ([1]; TCA 50 mg/kg/day by gavage for 13 weeks) | inhibition of cytochrome c reduction [7]
1 | O=C(O)C(Cl)Cl [DCA, sodium dichloroacetate] | 0.054 ± 0.009 | 0.051 ± 0.002 | 0.053 ± 0.007 | 0.1036 | dose-dependent increases | 0.2041 | dose-dependent increases | 1.185 nmoles TBARS/mg protein | 0.00215 | 0.000201 | dose-dependent increases | 1.3 fold | 154 mg/kg/day |  |  |  | 
2 | O=C(O)C(Cl)(Cl)Cl [TCA, sodium trichloroacetate] |  |  |  | 0.0237 | dose-dependent increases | 0.0631 | dose-dependent increases | 0.870 nmoles TBARS/mg protein | 0.00152 | 0.000052 | dose-dependent increases |  | 410 mg/kg/day | 0.057 ± 0.003 | 0.055 ± 0.005 | 0.049 ± 0.005 | 
3 | superoxide dismutase [SOD] |  |  |  |  |  |  |  |  |  |  |  |  |  |  |  |  | 91.1%
